Test results published in ChEMBL document CHEMBL4261598, “Synthesis of novel mono and bis nitric oxide donors with high cytocompatibility and release activity” (Bioorg Med Chem Lett, 2018).
The source made the active and inactive calls. The rule behind the calls is not given here.

Experiments:
VSMC [1] = assay: (§1) Cytotoxicity against human VSMC assessed as cell viability at 100 uM after 24 hrs by MTT assay; assay type: cell-based; settings: vsmc, 24 h, 100 µM
How it was run: (§2)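 Human vascular smooth muscle cells incubated 24 h with amidoximes over 0.001 to 100 µM; viability measured (method in Supporting Information). Mean ± SEM of three to four tests, two-way ANOVA.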

Liver = assay: Induction of NO release in rat liver microsomes assessed as nitrite levels after 10 mins in presence of NADPH and dioxygen by Griess assay; assay type: functional; settings: microsome
How it was run: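 Amidoximes incubated 10 min with rat liver microsomes and NADPH; supernatant nitrite quantified by Griess assay, expressed as nmol NO2-/mg P450. Background from controls lacking microsomes, amidoxime or NADPH, or with parent nitrile, was subtracted. 4-Chlorobenzamidoxime served as reference. Mean ± SEM of three to five independent experiments.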

VSMC [2] = assay: Induction of NO release in human VSMC assessed as intracellular S-nitrosothiol level at 100 uM after 1 hr by fluorimetric method; assay type: functional
How it was run: (§3)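 HVSMC seeded in 6-well plates 48 h before, then incubated 1 h at 37°C with compound (mono-amidoximes and GSNO reference 100 µM, bis-amidoxime 50 µM); controls PBS with 0.1% DMSO. Cells washed and lysed, then RSNO and nitrite quantified immediately by fluorometric 2,3-diaminonaphthalene/N2O3 assay giving naphthotriazole (ex 375, em 415 nm). Mean ± SEM, three independent experiments.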

VSMC [3] = assay: Induction of NO release in human VSMC assessed as intracellular S-nitrosothiol level at 50 uM after 1 hr by fluorimetric method; assay type: functional; how it was run: as §3
[4] = as §1; assay type: cell-based; settings: VSMC cells, read-out: Activity; how it was run: as §2

SMILES	Activity (VSMC [1])	Activity (Liver)	Activity (VSMC [2])	Activity (VSMC [3]) [µM]	viability at 24 h, 100 µM [4] [%]
COc1ccc(C(=N)NO)cc1	Non-Toxic	1.5 nmol/mg	0.21 µM	–	–
N/C(CCCCOc1ccc(/C(N)=N/O)cc1)=N\O	Non-Toxic	Active	–	0.17	–
N[C@@H](CCC(=O)N[C@@H](CSN=O)C(=O)NCC(=O)O)C(=O)O	–	–	Active	–	–
N/C(=N\O)c1ccc(Cl)cc1	–	1.3 nmol/mg	0.03 µM	–	–
N/C(CCCCOc1ccccc1)=N\O	Non-Toxic	Active	–	–	–
N/C(=N\O)c1ccc(O)cc1	–	2.4 nmol/mg	0.2 µM	–	74.7
